Reference: ChEMBL document CHEMBL4387720, “Lead generation of 1,2-dithiolanes as exon 19 and exon 21 mutant EGFR tyrosine kinase inhibitors” (Bioorg Med Chem Lett, 2019)

Assays:
[1] = biological target: T1, Epidermal growth factor receptor (Homo sapiens, UniProt P00533); assay: Inhibition of probe binding to wild type EGFR (unknown origin) using rabbit reticulate lysate system after 1 hr by luminescence assay
[2] = biological target: Epidermal growth factor receptor (Homo sapiens, UniProt P00533, A750P/L747-E749DEL); assay: Binding affinity to human partial length EGFR L747-E749del/A750P mutant expressed in bacterial expression system by KinomeScan assay
How it was run: (§1)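 Competition binding against an immobilized active-site-directed ligand. Bound kinase is quantified by qPCR of its DNA tag. Kd values come from duplicate 11-point dose-response curves.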

[3] = biological target: Epidermal growth factor receptor (Homo sapiens, UniProt P00533, G719C); assay: Binding affinity to human partial length EGFR G719C mutant (R669 to V1011 residues) expressed in bacterial expression system by KinomeScan assay; how it was run: as §1
MOLT-4 [4] = assay: cells; assay type: functional; conditions: Homo sapiens, MOLT-4, 48 h
Cytochrome P450 2C19 = Cytochrome P450 2C19 (Homo sapiens, UniProt P33261); assay: Inhibition of CYP2C19 (unknown origin); assay type: ADME
[5] = biological target: Receptor tyrosine-protein kinase erbB-2 (Homo sapiens, UniProt P04626); assay: Inhibition of probe binding to HER2 (unknown origin) using rabbit reticulate lysate system after 1 hr by luminescence assay
How it was run: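 Homogeneous competition binding in rabbit reticulocyte lysate with kinase expressed in the lysate. IC50 taken from a ten-point dose-response curve; value is the average of triplicate experiments.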

Cytochrome P450 1A2 = Cytochrome P450 1A2 (Homo sapiens, UniProt P05177); assay: Inhibition of CYP1A2 (unknown origin); assay type: ADME
[6] = biological target: Epidermal growth factor receptor (Homo sapiens, UniProt P00533, L747-S752DEL/P753S); assay: Binding affinity to human partial length EGFR L747-S752del/P753S mutant expressed in bacterial expression system by KinomeScan assay; how it was run: as §1
[7] = biological target: Tyrosine-protein kinase BTK (Homo sapiens) (UniProt Q06187); assay: Inhibition of probe binding to BTK (unknown origin) using rabbit reticulate lysate system at 250 nM after 1 hr by luminescence assay relative to control
NCI-H322M = assay: Therapeutic index, ratio of LC50 for human NCI-H322M cells to GI50 for human NCI-H322M cells; assay type: functional
How it was run: (§2)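 NCI-60 panel screen using five-dose response curves, each value an average of 2 experiments. […] The therapeutic index is calculated as LC50/GI50 for the same cell line.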

[8] = biological target: Epidermal growth factor receptor (Homo sapiens, UniProt P00533, G719S); assay: Binding affinity to human partial length EGFR G719S mutant (R669 to V1011 residues) expressed in bacterial expression system by KinomeScan assay; how it was run: as §1
MOLT-4 [9] = assay: Cytotoxicity against human MOLT4 cells assessed as reduction in measured protein incubated for 48 hrs by SRB assay; assay type: functional; conditions: MOLT-4, 48 h, read-out: LC50 (the source's name)
How it was run: (§3)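 Tested in the NCI-60 panel with a five-dose response curve, each value the mean of 2 experiments.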

[10] = biological target: Epidermal growth factor receptor (Homo sapiens, UniProt P00533, S752-I759DEL); assay: Binding affinity to human partial length EGFR S752-I759 deletion mutant expressed in bacterial expression system by KinomeScan assay; how it was run: as §1
NCI-H460 = assay: cells; assay type: functional; conditions: Homo sapiens, NCI-H460, 48 h
[11] = biological target: T1, Epidermal growth factor receptor; assay: Binding affinity to human partial length wild type EGFR (R669 to V1011 residues) expressed in bacterial expression system by kinomescan assay; how it was run: as §1
[12] = biological target: Epidermal growth factor receptor (Homo sapiens, UniProt P00533, L858R/T790M); assay: Inhibition of human partial length EGFR L858R/T790M mutant (R669 to V1011 residues) expressed in mammalian expression system by competition binding assay based KinomeScan assay; how it was run: as §1
[13] = biological target: Epidermal growth factor receptor (Homo sapiens, UniProt P00533, E746-A750DEL); assay: Binding affinity to human partial length EGFR E746-A750 deletion mutant expressed in bacterial expression system by KinomeScan assay; how it was run: as §1
MOLT-4 [14] = assay: Therapeutic index, ratio of LC50 for human MOLT4 cells to GI50 for human MOLT4 cells; assay type: functional; how it was run: as §2
Cytochrome P450 2C8 = Cytochrome P450 2C8 (Homo sapiens, UniProt P10632); assay: Inhibition of CYP2C8 (unknown origin); assay type: ADME
Homo sapiens = species on record: Homo sapiens; assay: Selectivity ratio, ratio of IC50 for probe binding to HER2 (unknown origin) to IC50 for probe binding to EGFR L858R mutant (unknown origin)
How it was run: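 Ratio of two IC50 values measured in the rabbit reticulocyte lysate competition binding assay: HER2 and EGFR L858R. Each IC50 comes from displacement of an active-site-dependent probe, read by luminescence, with a ten-point dose-response. Each IC50 is the average of triplicate experiments.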

[15] = biological target: T2, Epidermal growth factor receptor (Homo sapiens, UniProt P00533, L858R); assay: Binding affinity to human partial length EGFR L858R mutant (R669 to V1011 residues) expressed in bacterial expression system under full equilibrating condition by scanKINETIC assay
How it was run: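 Binding kinetics are read from Kd values measured under four dose-response arms. Arm A is full equilibration. Arm B is equilibrate, then 3-fold dilution, then equilibrate. Arm C is partial equilibration. Arm D is predilution followed by full equilibration. Comparing the arms assesses reversibility of binding.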

[16] = biological target: Tyrosine-protein kinase Tec (Homo sapiens) (UniProt P42680); assay: Inhibition of probe binding to TEC (unknown origin) using rabbit reticulate lysate system at 250 nM after 1 hr by luminescence assay relative to control
Cytochrome P450 2D6 = Cytochrome P450 2D6 (Homo sapiens, UniProt P10635); assay: Inhibition of CYP2D6 (unknown origin); assay type: ADME
A549 [17] = assay: Cytotoxicity against human A549 cells assessed as reduction in measured protein incubated for 48 hrs by SRB assay; assay type: functional; conditions: A549, 48 h, read-out: LC50 (the source's name); how it was run: as §3
CCRF-CEM [18] = assay: cells; assay type: functional; conditions: Homo sapiens, 48 h
A549 [19] = assay: cells; assay type: functional; conditions: Homo sapiens, A549, 48 h
[20] = biological target: T2, Epidermal growth factor receptor
[21] = Half life in rat hepatocytes; assay type: ADME, cell-based, Hepatocyte
CCRF-CEM [22] = assay: Therapeutic index, ratio of LC50 for human CCRF-CEM cells to GI50 for human CCRF-CEM cells; assay type: functional; how it was run: as §2
[23] = biological target: Cytoplasmic tyrosine-protein kinase BMX (Homo sapiens) (UniProt P51813); assay: Inhibition of probe binding to BMX (unknown origin) using rabbit reticulate lysate system at 250 nM after 1 hr by luminescence assay relative to control
[24] = Half life in rat S9 fraction; assay type: ADME, subcellular
CCRF-CEM [25] = assay: Cytotoxicity against human CCRF-CEM cells assessed as reduction in measured protein incubated for 48 hrs by SRB assay; assay type: functional; conditions: read-out: LC50 (the source's name); how it was run: as §3
Cytochrome P450 3A4 = Cytochrome P450 3A4 (Homo sapiens, UniProt P08684); assay: Inhibition of CYP3A4 (unknown origin); assay type: ADME
Cytochrome P450 3A4, sequence (P08684 whole entry): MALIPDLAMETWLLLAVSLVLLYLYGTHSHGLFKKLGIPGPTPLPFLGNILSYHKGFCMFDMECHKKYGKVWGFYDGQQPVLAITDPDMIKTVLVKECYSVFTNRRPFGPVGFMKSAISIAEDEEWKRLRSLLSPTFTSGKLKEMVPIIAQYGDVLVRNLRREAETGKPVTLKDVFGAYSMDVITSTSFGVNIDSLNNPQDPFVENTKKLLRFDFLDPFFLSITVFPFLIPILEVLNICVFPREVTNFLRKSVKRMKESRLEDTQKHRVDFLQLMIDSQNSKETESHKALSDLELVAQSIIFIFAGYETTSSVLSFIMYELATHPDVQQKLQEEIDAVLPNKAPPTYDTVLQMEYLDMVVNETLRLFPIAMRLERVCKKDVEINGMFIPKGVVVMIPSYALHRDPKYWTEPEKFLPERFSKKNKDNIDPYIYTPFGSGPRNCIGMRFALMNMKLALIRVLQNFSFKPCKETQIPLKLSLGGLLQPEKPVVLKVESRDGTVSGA

T2 sequence (P00533 25-1210 L858R limits assumed): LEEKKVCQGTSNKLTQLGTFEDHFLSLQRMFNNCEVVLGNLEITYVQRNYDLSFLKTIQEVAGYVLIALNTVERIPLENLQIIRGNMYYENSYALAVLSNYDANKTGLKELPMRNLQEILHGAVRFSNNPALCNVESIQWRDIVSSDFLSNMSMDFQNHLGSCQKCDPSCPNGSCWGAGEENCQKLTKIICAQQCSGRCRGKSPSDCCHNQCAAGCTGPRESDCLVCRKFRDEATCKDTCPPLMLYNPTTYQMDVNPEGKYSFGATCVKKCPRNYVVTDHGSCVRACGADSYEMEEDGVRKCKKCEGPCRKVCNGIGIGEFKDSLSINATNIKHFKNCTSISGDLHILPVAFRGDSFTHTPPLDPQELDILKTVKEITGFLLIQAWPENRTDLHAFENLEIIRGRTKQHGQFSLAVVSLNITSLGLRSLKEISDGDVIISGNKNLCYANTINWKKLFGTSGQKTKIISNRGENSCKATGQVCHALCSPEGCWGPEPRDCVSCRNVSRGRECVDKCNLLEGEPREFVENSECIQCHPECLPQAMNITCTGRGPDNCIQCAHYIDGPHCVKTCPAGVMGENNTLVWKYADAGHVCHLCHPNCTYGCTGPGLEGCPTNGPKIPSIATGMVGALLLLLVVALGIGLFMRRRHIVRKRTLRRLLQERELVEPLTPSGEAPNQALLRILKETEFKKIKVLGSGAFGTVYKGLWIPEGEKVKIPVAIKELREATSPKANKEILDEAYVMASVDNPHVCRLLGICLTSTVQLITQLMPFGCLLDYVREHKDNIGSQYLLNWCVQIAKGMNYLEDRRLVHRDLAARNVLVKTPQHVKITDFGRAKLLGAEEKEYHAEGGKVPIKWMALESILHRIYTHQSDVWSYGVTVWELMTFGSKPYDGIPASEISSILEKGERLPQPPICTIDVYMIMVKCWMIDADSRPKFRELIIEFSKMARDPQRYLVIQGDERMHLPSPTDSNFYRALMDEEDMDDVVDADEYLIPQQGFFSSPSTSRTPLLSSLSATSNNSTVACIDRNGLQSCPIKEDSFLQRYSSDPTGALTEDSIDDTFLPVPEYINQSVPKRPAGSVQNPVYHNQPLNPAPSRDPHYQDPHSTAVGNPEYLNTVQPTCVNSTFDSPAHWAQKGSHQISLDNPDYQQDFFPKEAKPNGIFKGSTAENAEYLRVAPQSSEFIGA
T1 sequence (P00533 whole entry): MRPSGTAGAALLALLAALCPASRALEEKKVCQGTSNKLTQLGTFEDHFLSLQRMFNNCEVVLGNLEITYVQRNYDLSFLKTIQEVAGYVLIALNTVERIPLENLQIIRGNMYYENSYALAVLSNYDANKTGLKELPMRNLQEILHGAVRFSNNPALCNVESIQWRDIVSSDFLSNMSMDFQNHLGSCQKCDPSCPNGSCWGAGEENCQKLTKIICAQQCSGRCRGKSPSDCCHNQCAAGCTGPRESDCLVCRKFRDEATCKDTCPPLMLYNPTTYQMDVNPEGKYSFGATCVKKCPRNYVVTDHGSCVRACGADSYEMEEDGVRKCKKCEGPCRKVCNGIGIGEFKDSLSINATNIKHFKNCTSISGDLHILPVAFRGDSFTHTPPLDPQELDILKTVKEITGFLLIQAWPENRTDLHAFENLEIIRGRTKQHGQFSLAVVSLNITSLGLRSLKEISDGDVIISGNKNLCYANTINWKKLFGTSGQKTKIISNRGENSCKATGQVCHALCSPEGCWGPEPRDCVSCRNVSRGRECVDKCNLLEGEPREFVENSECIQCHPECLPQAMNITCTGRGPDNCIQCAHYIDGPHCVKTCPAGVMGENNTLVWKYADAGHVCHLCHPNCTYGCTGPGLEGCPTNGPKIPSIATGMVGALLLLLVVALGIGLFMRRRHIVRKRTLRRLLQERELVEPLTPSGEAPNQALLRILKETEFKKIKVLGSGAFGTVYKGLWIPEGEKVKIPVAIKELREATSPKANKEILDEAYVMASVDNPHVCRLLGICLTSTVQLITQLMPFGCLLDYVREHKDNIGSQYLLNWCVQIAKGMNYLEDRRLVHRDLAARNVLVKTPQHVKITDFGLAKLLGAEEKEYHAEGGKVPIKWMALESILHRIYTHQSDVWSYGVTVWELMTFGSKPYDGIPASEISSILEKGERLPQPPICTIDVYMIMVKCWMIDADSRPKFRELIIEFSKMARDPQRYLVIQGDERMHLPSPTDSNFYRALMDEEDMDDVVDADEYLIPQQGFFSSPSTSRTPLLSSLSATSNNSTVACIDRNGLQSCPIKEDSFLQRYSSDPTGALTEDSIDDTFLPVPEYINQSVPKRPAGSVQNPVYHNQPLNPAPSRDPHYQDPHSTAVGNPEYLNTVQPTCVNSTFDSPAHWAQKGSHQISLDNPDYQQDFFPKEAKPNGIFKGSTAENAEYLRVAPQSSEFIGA
Cytochrome P450 1A2, sequence (P05177 whole entry): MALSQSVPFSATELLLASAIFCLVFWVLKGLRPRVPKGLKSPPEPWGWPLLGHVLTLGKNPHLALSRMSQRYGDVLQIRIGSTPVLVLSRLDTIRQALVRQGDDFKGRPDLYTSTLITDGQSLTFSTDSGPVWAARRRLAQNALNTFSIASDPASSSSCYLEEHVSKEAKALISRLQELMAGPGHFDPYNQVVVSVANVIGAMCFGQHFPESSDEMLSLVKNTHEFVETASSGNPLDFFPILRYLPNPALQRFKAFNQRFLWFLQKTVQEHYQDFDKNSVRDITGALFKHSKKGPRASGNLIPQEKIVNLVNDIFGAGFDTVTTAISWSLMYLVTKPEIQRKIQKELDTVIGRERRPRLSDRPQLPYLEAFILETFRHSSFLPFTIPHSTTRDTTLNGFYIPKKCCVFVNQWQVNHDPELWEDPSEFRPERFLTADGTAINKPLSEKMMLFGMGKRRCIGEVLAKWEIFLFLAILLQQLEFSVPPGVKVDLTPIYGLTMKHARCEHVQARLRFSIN
Epidermal growth factor receptor (Homo sapiens, UniProt P00533, G719C), sequence (P00533 25-1210 G719C limits assumed): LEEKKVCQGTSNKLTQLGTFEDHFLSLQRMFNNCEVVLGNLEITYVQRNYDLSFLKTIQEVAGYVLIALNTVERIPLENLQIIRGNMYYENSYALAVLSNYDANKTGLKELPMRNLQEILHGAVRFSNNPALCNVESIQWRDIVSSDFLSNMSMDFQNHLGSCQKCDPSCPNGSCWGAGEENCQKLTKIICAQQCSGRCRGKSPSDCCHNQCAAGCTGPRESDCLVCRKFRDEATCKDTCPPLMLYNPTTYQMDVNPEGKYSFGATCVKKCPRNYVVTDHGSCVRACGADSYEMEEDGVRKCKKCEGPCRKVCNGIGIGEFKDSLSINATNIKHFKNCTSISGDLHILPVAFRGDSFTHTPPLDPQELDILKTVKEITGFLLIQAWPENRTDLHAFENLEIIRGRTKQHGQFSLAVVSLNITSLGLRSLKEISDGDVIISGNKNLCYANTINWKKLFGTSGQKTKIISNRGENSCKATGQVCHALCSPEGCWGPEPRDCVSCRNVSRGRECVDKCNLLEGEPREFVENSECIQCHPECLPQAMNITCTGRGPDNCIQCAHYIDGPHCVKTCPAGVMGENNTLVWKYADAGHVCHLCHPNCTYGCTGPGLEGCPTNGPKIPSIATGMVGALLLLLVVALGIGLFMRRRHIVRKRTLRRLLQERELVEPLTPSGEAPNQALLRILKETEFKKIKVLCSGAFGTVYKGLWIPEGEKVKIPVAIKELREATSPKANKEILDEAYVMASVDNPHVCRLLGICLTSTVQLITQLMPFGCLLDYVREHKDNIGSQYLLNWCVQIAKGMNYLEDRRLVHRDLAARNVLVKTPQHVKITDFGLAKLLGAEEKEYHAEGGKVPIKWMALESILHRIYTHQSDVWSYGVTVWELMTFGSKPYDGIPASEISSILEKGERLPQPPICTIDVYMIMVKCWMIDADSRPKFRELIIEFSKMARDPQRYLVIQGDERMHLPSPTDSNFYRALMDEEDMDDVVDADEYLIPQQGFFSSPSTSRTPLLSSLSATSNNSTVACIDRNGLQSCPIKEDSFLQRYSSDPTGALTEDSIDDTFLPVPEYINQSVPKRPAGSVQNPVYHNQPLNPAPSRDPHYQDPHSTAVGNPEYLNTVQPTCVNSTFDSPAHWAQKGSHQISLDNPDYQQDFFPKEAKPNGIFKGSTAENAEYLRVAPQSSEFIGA
Cytochrome P450 2D6, sequence (P10635 whole entry): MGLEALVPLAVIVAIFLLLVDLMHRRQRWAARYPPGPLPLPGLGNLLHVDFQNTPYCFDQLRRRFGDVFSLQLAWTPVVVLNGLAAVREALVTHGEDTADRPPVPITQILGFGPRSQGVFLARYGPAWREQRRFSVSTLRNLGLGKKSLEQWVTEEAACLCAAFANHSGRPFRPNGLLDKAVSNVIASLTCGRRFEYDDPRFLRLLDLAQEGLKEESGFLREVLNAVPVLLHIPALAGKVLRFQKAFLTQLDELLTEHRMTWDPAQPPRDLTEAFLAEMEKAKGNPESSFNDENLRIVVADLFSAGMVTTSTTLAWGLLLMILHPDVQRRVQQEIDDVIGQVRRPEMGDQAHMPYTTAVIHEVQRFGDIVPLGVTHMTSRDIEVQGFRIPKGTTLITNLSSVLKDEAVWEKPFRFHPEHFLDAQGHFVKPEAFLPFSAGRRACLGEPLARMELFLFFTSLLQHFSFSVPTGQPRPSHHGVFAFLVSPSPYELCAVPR

## CCOc1cc2ncc(C#N)c(Nc3ccc(OCc4cccc(F)c4)c(Cl)c3)c2cc1NC(=O)CC1CCSS1 (stereo not drawn)
[1]
  IC50: 120 nM
[2]
  Kd: 7.9 nM
[3]
  Kd: 5.7 nM
MOLT-4 [4]
  GI50: 160 nM
Cytochrome P450 2C19
  IC50: > 50000 nM
[5]
  IC50: 160 nM
Cytochrome P450 1A2
  IC50: > 50000 nM
[6]
  Kd: 12 nM
[7]
  inhibition: 0%
NCI-H322M
  TI: >41.5
[8]
  Kd: 14 nM
MOLT-4 [9]
  CC50: > 25000 nM
[10]
  Kd: 10 nM
NCI-H460
  GI50: 470 nM
[11]
  Kd: 120 nM
[12]
  Kd: 10000 nM
[13]
  Kd: 48 nM
MOLT-4 [14]
  TI: >156
Cytochrome P450 2C8
  IC50: > 50000 nM
Homo sapiens
  Ratio IC50: 14.7
[15]
  Kd: 9.6 nM
[16]
  inhibition: 20%
Cytochrome P450 2D6
  IC50: > 50000 nM
A549 [17]
  CC50: 3400 nM
CCRF-CEM [18]
  GI50: 150 nM
A549 [19]
  GI50: 540 nM
[20]
  IC50: 10.9 to 11 nM
[21]
  half-life: 53.6 min
CCRF-CEM [22]
  TI: >166
[23]
  inhibition: 10%
[24]
  half-life: > 60 min
CCRF-CEM [25]
  CC50: > 25000 nM
Cytochrome P450 3A4
  IC50: > 50000 nM
